Test results published in ChEMBL document CHEMBL1144108, “Annocherin and (2,4)-cis- and trans-annocherinones, monotetrahydrofuran Annonaceous acetogenins with a C-7 carbonyl group from Annona cherimolia seeds” (J Nat Prod, 1999).
In brackets after ≈: the same amount, converted by molar mass.

Legend:
[1] = test system: HT-29; test: Cytotoxicity against human HT-29 cells after 7 days by MTT assay; format: functional; settings: HT-29, 168 h, read-out: ED50 (the source's name)
Outline: (§1)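 Seven-day in vitro MTT cytotoxicity assay run at the Purdue Cancer Center Cell Culture Laboratory to standard protocols. Lines: A-549 lung carcinoma, MCF-7 breast carcinoma, HT-29 colon adenocarcinoma, A-498 kidney carcinoma, PC-3 prostate adenocarcinoma, MIA PaCa-2 pancreatic carcinoma. Adriamycin served as positive control.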

[2] = test system: A498; test: Cytotoxicity against human A-498 cells after 7 days by MTT assay; format: functional; settings: A498, 168 h, read-out: ED50 (the source's name); outline: as §1
[3] = test system: A498; test: Selectivity for human A498 cells over human HT29 cells; format: functional
[4] = test system: A549; test: Cytotoxicity against human A549 cells after 7 days by MTT assay; format: functional; settings: A549, 168 h, read-out: ED50 (the source's name); outline: as §1
[5] = Toxicity to brine shrimp larvae; format: organism-based; settings: artemia salina, in vivo
[6] = test system: MIA PaCa-2; test: Cytotoxicity against human MIA PaCa2 cells after 7 days by MTT assay; format: functional; settings: MIA PaCa-2, 168 h, read-out: ED50 (the source's name); outline: as §1
[7] = test system: MCF7; test: Cytotoxicity against human MCF7 cells after 7 days by MTT assay; format: functional; settings: MCF7, 168 h, read-out: ED50 (the source's name); outline: as §1
[8] = test system: MIA PaCa-2; test: Selectivity for human A498 cells over human MIA PaCa2 cells; format: functional
[9] = test system: PC-3; test: Cytotoxicity against human PC-3 cells after 7 days by MTT assay; format: functional; settings: PC-3, 168 h, read-out: ED50 (the source's name); outline: as §1

Compound	EC50 [1] [µg/mL]	EC50 [2] [µg/mL]	Selectivity ratio [3]	EC50 [4] [µg/mL]	LC50 [5] [µg/mL]	EC50 [6] [µg/mL]	EC50 [7] [µg/mL]	Selectivity ratio [8]	EC50 [9] [µg/mL]
CCCCCCCCCCCC[C@H](O)[C@@H]1CC[C@@H]([C@@H](O)CCCCCCCC(O)CC[C@@H](O)CC2=C[C@H](C)OC2=O)O1 (some centres undefined)	0.001 (≈ 0.00168 µM)	2.96 (≈ 4.96 µM)	1000	1.63 (≈ 2.73 µM)	0.0125 (≈ 0.0209 µM)	0.001 (≈ 0.00168 µM)	0.011 (≈ 0.0184 µM)	1000	1.32 (≈ 2.21 µM)
CCCCCCCCCCCC[C@H](O)[C@@H]1CC[C@@H]([C@@H](O)CCCCCCCC(=O)CC[C@@H](O)CC2=C[C@H](C)OC2=O)O1 [ANNOCHERIN]	3.54 (≈ 5.95 µM)	0.022 (≈ 0.037 µM)	161	1.67 (≈ 2.81 µM)	0.137 (≈ 0.23 µM)	2.88 (≈ 4.84 µM)	0.308 (≈ 0.518 µM)	131	0.862 (≈ 1.45 µM)
COc1cccc2c1C(=O)c1c(O)c3c(c(O)c1C2=O)C[C@@](O)(C(=O)CO)C[C@@H]3O[C@H]1C[C@H](N)[C@H](O)[C@H](C)O1 [DOXORUBICIN]	0.0168 (≈ 0.0309 µM)	0.0156 (≈ 0.0287 µM)	–	0.0043 (≈ 0.00791 µM)	–	0.00101 (≈ 0.00186 µM)	0.129 (≈ 0.237 µM)	–	0.0499 (≈ 0.0918 µM)
